According to BindingDB's records for doi:10.1021/jm970671g (Signal Pharmaceuticals, 1998):
pIC50: −log10 of the molar value.

target: T1, Nuclear factor NF-kappa-B p105 subunit (Homo sapiens, UniProt P19838); assay: In vitro inhibitory activity against human Jurkat T-Cells stably transfected with an Nuclear factor kappa B transcription factor
T1 sequence (P19838 whole entry): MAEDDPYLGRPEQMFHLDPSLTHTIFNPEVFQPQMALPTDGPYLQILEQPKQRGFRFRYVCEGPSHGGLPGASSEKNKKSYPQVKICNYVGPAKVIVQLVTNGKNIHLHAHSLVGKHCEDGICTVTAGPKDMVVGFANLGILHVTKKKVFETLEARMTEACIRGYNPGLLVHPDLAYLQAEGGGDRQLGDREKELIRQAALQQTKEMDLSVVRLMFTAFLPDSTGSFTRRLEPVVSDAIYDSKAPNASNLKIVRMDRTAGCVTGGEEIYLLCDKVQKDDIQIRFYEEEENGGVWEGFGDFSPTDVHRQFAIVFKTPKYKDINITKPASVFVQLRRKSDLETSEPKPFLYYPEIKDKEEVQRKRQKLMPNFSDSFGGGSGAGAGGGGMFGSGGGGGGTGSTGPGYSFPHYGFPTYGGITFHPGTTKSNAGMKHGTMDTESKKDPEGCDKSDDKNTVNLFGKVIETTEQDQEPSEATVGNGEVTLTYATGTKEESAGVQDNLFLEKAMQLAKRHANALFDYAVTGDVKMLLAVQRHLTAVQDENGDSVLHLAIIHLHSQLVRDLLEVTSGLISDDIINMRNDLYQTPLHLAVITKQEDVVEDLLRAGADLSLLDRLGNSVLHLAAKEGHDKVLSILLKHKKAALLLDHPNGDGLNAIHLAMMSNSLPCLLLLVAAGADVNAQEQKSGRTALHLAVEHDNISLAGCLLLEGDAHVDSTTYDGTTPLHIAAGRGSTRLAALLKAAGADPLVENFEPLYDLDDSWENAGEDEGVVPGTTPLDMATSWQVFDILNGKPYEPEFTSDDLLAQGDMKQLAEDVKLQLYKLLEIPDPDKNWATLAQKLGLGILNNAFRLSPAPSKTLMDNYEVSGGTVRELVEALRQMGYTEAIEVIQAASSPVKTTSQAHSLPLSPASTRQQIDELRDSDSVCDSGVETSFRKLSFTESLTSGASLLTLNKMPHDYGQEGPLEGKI
Outline: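 Jurkat T-cells stably carrying NF-κB site (MHC promoter) on minimal SV-40 promoter driving luciferase, plated 1 × 10^6 cells/mL in 10% Serum-Plus 18 h prior. Compound in 0.2% DMSO/H2O added 0.5 h at 37 °C; induced with PMA 50 ng/mL and PHA 1 μg/mL, 5 h at 37 °C. Lysate luminescence read; IC50 = concentration halving luciferase versus control.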

| SMILES | pIC50 |
| --- | --- |
| COc1ncc(C(=O)Nc2cc(Cl)cc(Cl)c2)c(C(F)(F)F)n1 [2-Methoxy-4-trifluoromethyl-pyrimidine-5-carboxylic acid (3,5-dichloro-phenyl)-amide] | < 5.00 |
| O=C(Nc1cc(Cl)nc(Cl)n1)c1cnc(Cl)nc1C(F)(F)F [2-Chloro-4-trifluoromethyl-pyrimidine-5-carboxylic acid (2,6-dichloro-pyrimidin-4-yl)-amide] | 6.10 |
| O=C(Nc1cc(Cl)cc(Cl)c1)c1cnc(Nc2ccccc2)nc1C(F)(F)F [2-Phenylamino-4-trifluoromethyl-pyrimidine-5-carboxylic acid (3,5-dichloro-phenyl)-amide] | < 5.00 |
| CCCCCCCCOC(=O)c1cc(NC(=O)c2cnc(Cl)nc2C(F)(F)F)cc(C(F)(F)F)c1 [3-[(2-Chloro-4-trifluoromethyl-pyrimidine-5-carbonyl)-amino]-5-trifluoromethyl-benzoic acid octyl ester] | 5.74 |
| Cc1cc(NC(=O)c2cnc(Cl)nc2C(F)(F)F)on1 [2-Chloro-4-trifluoromethyl-pyrimidine-5-carboxylic acid (3-methyl-isoxazol-5-yl)-amide] | 5.40 |
| Cc1ccc(NC(=O)c2cnc(Cl)nc2C(F)(F)F)s1 [2-Chloro-4-trifluoromethyl-pyrimidine-5-carboxylic acid (5-methyl-thiophen-2-yl)-amide] | 5.64 |
| CCCCOC(=O)c1cc(NC(=O)c2cnc(Cl)nc2C(F)(F)F)cc(C(F)(F)F)c1 [3-[(2-Chloro-4-trifluoromethyl-pyrimidine-5-carbonyl)-amino]-5-trifluoromethyl-benzoic acid butyl ester] | 6.77 |
| O=C(Nc1cc(Cl)cc(Cl)c1)c1cnc(Cl)nc1C(F)(F)F [2-Chloro-4-trifluoromethyl-pyrimidine-5-carboxylic acid (3,5-dichloro-phenyl)-amide] | 6.30 |
| O=C(Nc1cc(Cl)c(Cl)c(Cl)c1)c1cnc(Cl)nc1C(F)(F)F [2-Chloro-4-trifluoromethyl-pyrimidine-5-carboxylic acid (3,4,5-trichloro-phenyl)-amide] | 6.05 |
| O=C(Nc1cc(Cl)cc(Cl)c1)c1cncnc1C(F)(F)F [4-Trifluoromethyl-pyrimidine-5-carboxylic acid (3,5-dichloro-phenyl)-amide] | < 5.00 |
| CCCCNC(=O)c1cc(NC(=O)c2cnc(Cl)nc2C(F)(F)F)cc(C(F)(F)F)c1 [2-Chloro-4-trifluoromethyl-pyrimidine-5-carboxylic acid (3-butylcarbamoyl-5-trifluoromethyl-phenyl)-amide] | < 5.00 |
| O=C(Nc1cc(Cl)cc(Cl)c1)c1cnc(=O)[nH]c1C(F)(F)F [2-Hydroxy-4-trifluoromethyl-pyrimidine-5-carboxylic acid (3,5-dichloro-phenyl)-amide] | < 5.00 |
| CCOC(=O)c1cc(NC(=O)c2cnc(Cl)nc2C(F)(F)F)cc(C(F)(F)F)c1 [3-[(2-Chloro-4-trifluoromethyl-pyrimidine-5-carbonyl)-amino]-5-trifluoromethyl-benzoic acid ethyl ester] | 6.55 |
| O=C(OC1CCCCC1)c1cc(NC(=O)c2cnc(Cl)nc2C(F)(F)F)cc(C(F)(F)F)c1 [3-[(2-Chloro-4-trifluoromethyl-pyrimidine-5-carbonyl)-amino]-5-trifluoromethyl-benzoic acid cyclohexyl ester] | 5.74 |
| O=C(Nc1cc(C(F)(F)F)cc(C(F)(F)F)c1)c1cnc(Cl)nc1C(F)(F)F [2-Chloro-4-trifluoromethyl-pyrimidine-5-carboxylic acid (3,5-bis-trifluoromethyl-phenyl)-amide] | 7.30 |
| O=C(Nc1cc(Cl)cc(Cl)c1)c1cnc(NC2CCCCC2)nc1C(F)(F)F [2-Cyclohexylamino-4-trifluoromethyl-pyrimidine-5-carboxylic acid (3,5-dichloro-phenyl)-amide] | < 5.00 |

| SMILES | pIC50 |
| --- | --- |
| CCCCCCOC(=O)c1cc(NC(=O)c2cnc(Cl)nc2C(F)(F)F)cc(C(F)(F)F)c1 [3-[(2-Chloro-4-trifluoromethyl-pyrimidine-5-carbonyl)-amino]-5-trifluoromethyl-benzoic acid hexyl ester] | 6.21 |
| CCOP(=O)(COC(=O)c1cc(NC(=O)c2cnc(Cl)nc2C(F)(F)F)cc(C(F)(F)F)c1)OCC [3-[(2-Chloro-4-trifluoromethyl-pyrimidine-5-carbonyl)-amino]-5-trifluoromethyl-benzoic acid diethoxy-phosphorylmethyl ester] | 5.34 |
| CCCCNc1ncc(C(=O)Nc2cc(Cl)cc(Cl)c2)c(C(F)(F)F)n1 [2-Butylamino-4-trifluoromethyl-pyrimidine-5-carboxylic acid (3,5-dichloro-phenyl)-amide] | < 5.00 |
| O=C(c1cnc(Cl)nc1C(F)(F)F)N(Cc1ccccc1)c1cc(Cl)cc(Cl)c1 [2-Chloro-4-trifluoromethyl-pyrimidine-5-carboxylic acid benzyl-(3,5-dichloro-phenyl)-amide] | 5.57 |
| CCCCNC(=O)c1cnc(Cl)nc1C(F)(F)F [2-Chloro-4-trifluoromethyl-pyrimidine-5-carboxylic acid butylamide] | < 5.00 |
| Nc1ncc(C(=O)Nc2cc(Cl)cc(Cl)c2)c(C(F)(F)F)n1 [2-Amino-4-trifluoromethyl-pyrimidine-5-carboxylic acid (3,5-dichloro-phenyl)-amide] | < 5.00 |
| O=C(Nc1ccc(C(F)(F)F)cc1)c1cnc(Cl)nc1C(F)(F)F [2-Chloro-4-trifluoromethyl-pyrimidine-5-carboxylic acid (4-trifluoromethyl-phenyl)-amide] | 6.42 |
| CN(C(=O)c1cnc(Cl)nc1C(F)(F)F)c1cc(Cl)cc(Cl)c1 [2-Chloro-4-trifluoromethyl-pyrimidine-5-carboxylic acid (3,5-dichloro-phenyl)-methyl-amide] | 5.64 |
| NC(=O)c1cc(NC(=O)c2cnc(Cl)nc2C(F)(F)F)cc(C(F)(F)F)c1 [2-Chloro-4-trifluoromethyl-pyrimidine-5-carboxylic acid (3-carbamoyl-5-trifluoromethyl-phenyl)-amide] | 5.30 |
| O=C(Nc1ccccc1)c1cnc(Cl)nc1C(F)(F)F [2-Chloro-4-trifluoromethyl-pyrimidine-5-carboxylic acid phenylamide] | < 5.00 |
| Cc1cccc(C)c1NC(=O)c1cnc(Cl)nc1C(F)(F)F [2-Chloro-4-trifluoromethyl-pyrimidine-5-carboxylic acid (2,6-dimethyl-phenyl)-amide] | < 5.00 |
| CN(C)c1ncc(C(=O)Nc2cc(Cl)cc(Cl)c2)c(C(F)(F)F)n1 [2-Dimethylamino-4-trifluoromethyl-pyrimidine-5-carboxylic acid (3,5-dichloro-phenyl)-amide] | < 5.00 |
| COc1cc(NC(=O)c2cnc(Cl)nc2C(F)(F)F)cc(OC)c1 [2-Chloro-4-trifluoromethyl-pyrimidine-5-carboxylic acid (3,5-dimethoxy-phenyl)-amide] | 5.92 |
| O=C(Nc1cc(Cl)cc(Cl)c1)c1cnc(NCc2ccccc2)nc1C(F)(F)F [2-Benzylamino-4-trifluoromethyl-pyrimidine-5-carboxylic acid (3,5-dichloro-phenyl)-amide] | < 5.00 |
| O=C(Nc1cc(Cl)cc(Cl)c1)c1cnc(N2CCCCC2)nc1C(F)(F)F [2-Piperidin-1-yl-4-trifluoromethyl-pyrimidine-5-carboxylic acid (3,5-dichloro-phenyl)-amide] | 5.30 |
